# Screening data as filed in PubChem BioAssay.
# Most compounds without a hit are left out; they make up all but 2.2% or so of the library.
# NR2E3 ag-1 – agonists of human NR2E3 nuclear receptor. Q9Y5X4. CHO-S Gal4-NCOR/VP16-NR2E3 two-hybrid, luciferase. inhibition of corepressor binding, % at 3.98 µM. 360,000 compounds, 0.35% hits;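 active means inhibition above the mean of all tested compounds plus 3 SD, cut at about 70% in these data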;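 further: 0% = DMSO with NR2E3 transfected cells and 100% = cells lacking NR2E3 construct; higher means lower luciferase signal from less NR2E3 corepressor binding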
# miR122 inh – inhibitors of miR-122 in Huh7 cells. Huh7 miR-122 Renilla luciferase sensor, 48 h; neutral wells = 0, positive control = 100. activation (reporter increase), % at 12.5 µM. 340,000 compounds, 0.3% hits;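 active means mean replicate activation score at least 90 and every replicate individually at or above 90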;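 further: higher luciferase means less miR-122 activity so hits act as miR-122 inhibitors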
# FGF22 binding – FGF22 (human) thermal shift binding; recombinant FGF22 thermal shift, SYPRO orange fluorescence; percent of sucrose octasulfate shift, DMSO zero; Q9HCT0; 340,000 compounds, 1.5% hits; activity (Tm shift, normalised), % at 9.99 µM;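 active means mean Tm shift, scaled 0 neutral to 100 positive control, at about 1.3% or above, every replicate too, limit read from the data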
# Target sequence (Q9HCT0 whole entry, looked up): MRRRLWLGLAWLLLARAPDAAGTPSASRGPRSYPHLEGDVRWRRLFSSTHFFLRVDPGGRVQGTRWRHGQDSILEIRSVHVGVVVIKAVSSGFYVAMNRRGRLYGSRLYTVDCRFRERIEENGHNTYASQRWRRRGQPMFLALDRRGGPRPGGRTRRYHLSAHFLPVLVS
# NR2E3 ag-2 – agonists of human nuclear receptor NR2E3; inhibition of corepressor binding, % at 4.78 µM; AID 2300; GST-NR2E3/biotin-RetCOR TR-FRET, 1536-well; 320,000 compounds, 0.12% hits; Q9Y5X4;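 active means percent inhibition above the cutoff of mean plus 3 SD of all tested compounds, set per screening campaign, cut at about 20% in these data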;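 further: 0% = DMSO wells and 100% = biotin wells as full block of FRET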
#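 Test system – NR2E3–RetCOR corepressor complex · Quantity – NR2E3 fusion 1.35 nM · Buffer or medium – Tris pH 7.5 · Incubation – Compound–protein incubation for 5 h at 4 °C · Technique – TR-FRET, Eu(K)-anti-GST donor, streptavidin-D2 acceptor, ex 340, em 617/671 nm · Evaluation – percent inhibition of 671/617 nm emission ratio versus biotin and DMSO controls · Plate – 1536-well format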
# 697 NFkB inh – lowers PMA/ionomycin-induced NF-kB signal in 697 B cells; 697 B-cell NF-kB luciferase reporter, 16 h; inhibition, % at 4 µM; 330,000 compounds, 0.33% hits; in the data active means inhibition above about 35%
# Jurkat NFkB inh – lowers PMA/ionomycin-induced NF-kB signal in Jurkat cells; AID 435003; PMA/ionomycin-induced NF-kB luciferase reporter, luminescence; 330,000 compounds, 0.53% hits; inhibition, % at 4 µM; in the data active means inhibition above about 50%
# 697 NFkB conf – inhibitors of the PMA/ionomycin-induced NF-kB reporter in 697 B cells, retest | shares compounds with 697 NFkB inh | 697 B-cell NF-kB luciferase, 16 h | inhibition, % at 4 µM | 2,000 compounds, 35% hits | AID 449746; in the data active means inhibition mostly above about 28%, no sharp cut-off; inactive means mostly below about 22%
# Starred values were filed as active, the others as inactive; i = inactive; ? = inconclusive; · = not tested or not shown; [ ] = another dose, or the depositor's remark.
SMILES,NR2E3 ag-1,miR122 inh,FGF22 binding,NR2E3 ag-2,697 NFkB inh,Jurkat NFkB inh,697 NFkB conf
CCC(C)NC(=O)c1c(N)n(/N=C/c2ccccn2)c2nc3ccccc3nc12 (centres undefined),0,-18,·,-1,52*,3,44*
COC(=O)c1[nH]c2c(c1C)C(=O)CC(c1ccccc1)C2 (centres undefined),-5,?,·,2,-50,45,·
O=C(Cc1n[nH]c(=O)c2ccccc12)OCc1c(Cl)cccc1Cl,2,-6,41,1,i,-31,i
CCCNC(=O)N1[C@H](C#N)[C@@H](c2ccccc2-c2ccccc2)[C@@H]1CO,·,·,0,·,·,·,·
Cc1cc(C(=O)Nc2ccc3c(c2)C(=O)N(C)[C@H]2CC[C@@H](CC(=O)O)O[C@H]2CO3)no1,·,71[16.7 µM],0,·,·,·,·
O=C1OC(c2ccc(Cl)cc2)=C/C1=C/c1cccnc1,-11,-2,0,-2,4,12,·
O=C(CS(=O)(=O)c1ccc(Cl)c(Cl)c1)Nc1ccccc1Cl,-3,19,·,2,4,3,·
COc1ccc(CN(C)C[C@H]2Oc3ccc(NC(=O)NC(C)C)cc3C(=O)N([C@@H](C)CO)C[C@@H]2C)cc1,·,1[16.7 µM],0,·,·,·,·
COc1ccc(Cc2nnc(NC(=O)C3CCCO3)s2)cc1 (centres undefined),-18,4,·,-5,4,-10,·
O=c1cc(Nc2ccc3c(c2)OCCO3)[nH]c(=O)n1-c1ccc(Cl)cc1,-5,-8,0,1,38*,-3,24
CC(=O)Nc1ccc(NC(=O)c2ccc(COc3ccccc3)cc2)cc1,8,-4,0,0,-22,-14,·
Cc1cc(=O)[nH]c2c(C)cc(S(=O)(=O)N3CCCCC3)cc12,-2,-5,0,·,43*,-3,36*
Cc1cc(NC(=O)c2cccc(COc3ccc(Br)cc3)c2)no1,-187,5,0,-3,56*,-21,12
CC(=O)c1c(C)nc2ccccc2c1N,8,2,·,-1,2,-2,·
COc1ccc(CNC(=O)COC(=O)c2c(-c3c(F)cccc3Cl)noc2C)cc1OC,-10,-4,·,8,-11,-1,·
C/C(=N\NS(=O)(=O)c1ccccc1)c1ccccc1,4,8,0,6,9,-2,·
Cc1nc2ccccc2nc(C)c1=NOCc1cccc(Cl)c1,-117,-4,0,-2,-22,4,·
O=C(Nc1ccc2ncccc2c1)c1ccccc1Br,-48,-8,·,1,-105,-109,·
O=C(c1ccc(CS(=O)Cc2ccccc2Cl)o1)N1CCN(c2ccccn2)CC1 (centres undefined),6,-3,0,1,-8,-9,·
O=C(C1CCC1)N1C[C@@H]2[C@H](c3ccccc31)[C@@H](CO)N2C(=O)c1ccccc1F,·,30[16.7 µM],0,·,·,·,·
Cn1nnnc1Sc1ncnc2scc(-c3ccc([N+](=O)[O-])cc3)c12,15,-16,0,4,-399,44,-197
O=C(NCc1cccnc1)c1cccn2c(=O)c3sccc3nc12,6,5,·,5,38*,-7,27
COc1ccc(-c2noc(CCCC(=O)NCC3CCCO3)n2)cc1 (centres undefined),24,1,0,1,41*,-10,21
O=[N+]([O-])c1ccn(-c2nc(-c3ccccc3)cc(C(F)(F)F)n2)n1,-17,0,0,-1,39*,-11,3
